High-throughput results (PubChem BioAssay)
In the library only some 4.1% were active in any assay of this set; here they are far more common.
KCNK9 inh = inhibitors of human KCNK9 two-pore domain potassium channel | actives 1.2% (n = 310,000) | Q9NPC2 | B-score at 10 µM | AID 488922 | HEK293 KCNK9, FluxOR thallium flux fluorescence; active compounds read low;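 active means ratio B-score over 3 SD below the library mean, with starting fluorescence within 5 SD of its mean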;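 further: negative B-score means less thallium flux so channel inhibition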
KCNQ1 block = inhibitors of human KCNQ1 potassium channel | CHO-K1 KCNQ1, FluxOR thallium flux fluorescence; active compounds read high | B-score at 10 µM | actives 1.3% (n = 310,000) | AID 2642;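 active means compounds whose thallium flux B-score, printed positive for inhibition, exceeds three library SD while starting fluorescence stays within three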;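 further: channel opened by potassium depolarization with thallium stimulus after 20 min compound exposure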
hERG rescue = shields human hERG channel from block by proarrhythmic agents. CHO-hERG, FluxOR thallium flux, dofetilide IC70 present. activation (rescue from dofetilide block), less the hit threshold, % at 10 µM. actives 0.51% (n = 310,000);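 active means activation above the mean of controls blocked by dofetilide plus 5 SD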;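 further: thallium influx through hERG after potassium depolarization seen as dye fluorescence rise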
KCC2 mod = KCC2 (human) Cl- transport modulation; actives 2.2% (n = 190,000); B-score of Tl+ flux slope (higher = more flux/activation; lower = inhibition) at 10 µM; Q9H2X9; AID 1456; KCC2 cells, thallium flux FluoZin-2 fluorescence;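 active means thallium flux slope and its plate-corrected score both differing from the plate sample mean at a set confidence after two filtering rounds, in either direction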;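 further: slope of fluorescence scaled to starting intensity during 10 to 20 s after thallium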
KCNQ1 act = human KCNQ1 channel potentiation or activation | P51787 | CHO-K1 KCNQ1, thallium flux FluxOR fluorescence; active compounds read high | B-score at 10 µM | actives 0.35% (n = 310,000) | AID 2648;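 active means fluorescence ratio B-score, a plate-corrected score, at least three library SD, with initial intensity B-score within 5 SD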
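Test system: CHO-K1 cells stably expressing KCNQ1 / Medium: assay buffer / Also added: depolarizing K+/Tl+ stimulus, K2SO4 and Tl2SO4 each 12.5 mM in 5x stock / Incubation: 90 min dye loading and 20 min compound exposure, both at room temperature / Signal: thallium influx via FluxOR fluorescence, kinetic imaging / Evaluation: B score of baseline-normalized fluorescence ratio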
KCNK3 inh = human KCNK3 channel inhibition, primary screen | CHO-KCNK3 thallium flux, FluxOR fluorescence; active compounds read low | B-score at 10 µM | actives 0.84% (n = 340,000) | AID 602410;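 active means B-score under library mean minus 4 SD, starting fluorescence ratio at most library mean plus 5 SD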;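 further: more negative B-score means stronger inhibition of thallium flux through KCNK3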
KCC2 sec1 = confirmation of human KCC2 transport modulators; shares compounds with KCC2 mod; HEK293-KCC2, thallium flux, FluoZin2 fluorescence; active compounds read high; normalised thallium flux (F/F0 slope) at 10 µM; actives 15% (n = 3,700);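 active means thallium flux slope above the same plate's solvent-only control mean plus 3 SD; inconclusive means the two replicate wells disagree; inactive means no significant difference from solvent-only control wells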
KCC2 bumet counter = thallium flux despite bumetanide block in KCC2 cells, secondary assay 3. shares compounds with KCC2 mod. HEK293-KCC2 + bumetanide/ouabain, thallium flux FluoZin2; active compounds read high. normalized thallium flux at 10 µM. AID 1714. actives 49% (n = 3,700);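 active means thallium entry rate above the same plate's blocked-transporter control wells by more than 3 SD; inconclusive means the two repeat wells disagree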;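 further: raw slope of fluorescence over initial fluorescence between 10 and 20 s after thallium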
KCC2 secondary2 = confirmation of human KCC2 transport modulators; shares compounds with KCC2 mod; HEK293-KCC2, thallium flux FluoZin2 fluorescence; actives lie on both sides; F/F0 rise rate, 10–20 s post-thallium; normalized thallium flux at 10 µM; actives 23% (n = 3,700); AID 1715;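 active means thallium flux slope more than 3 SD above or below the plate's solvent-only control mean, mostly below; inconclusive means the two repeat wells disagreed; inactive means no significant shift from solvent-only controls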;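 further: raw slope with 0.1% DMSO as baseline and bumetanide as block control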
HEK293 Tl flux = counter-screen for KCC2 modulators: effect in parental HEK293 cells; thallium flux FluoZin2, ouabain; baseline-ratio fluorescence slope, 10–20 s after thallium; thallium flux rate (normalised fluorescence) at 10 µM; shares compounds with KCC2 mod; actives 46% (n = 3,700);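 active means thallium flux rate significantly above the same plate's solvent-only control wells, beyond their mean plus 3 SD; inconclusive means the two replicate wells gave conflicting results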
KCC2 retest ouab = KCC2 (human) modulation, ouabain retest | HEK293-KCC2, thallium flux FluoZin2 fluorescence; bidirectional: low = inhibitor, high = activator | raw Tl+ flux slope (below DMSO = inhibition, above = activation) at 10 µM | shares compounds with KCC2 mod | actives 48% (n = 3,700);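 active means thallium flux slope beyond 3 SD from same-plate DMSO control mean in most replicates, usually higher, sometimes lower; inconclusive means repeat tests gave conflicting results; inactive means no significant difference from controls in most replicates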;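 further: slope of initial-normalized fluorescence between seconds 10 and 20 after thallium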
HEK293 Tl flux2 = parental HEK flux effect, counter-screen 2; thallium flux slope at 10 µM; HEK293 parental, thallium flux FluoZin-2 fluorescence slope; shares compounds with KCC2 mod; actives 33% (n = 3,700);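 active means thallium flux slope above the same plate's solvent-control mean plus 3 SD in both duplicate wells; inconclusive means duplicate wells that disagreed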;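 further: run without ouabain in cells lacking the KCC2 cotransporter; slope of fluorescence scaled to its starting value between 10 and 20 s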
* hit, by the source's call.

Screening Cn1c(=O)c2c(nc(OC3CCCC3)n2C)n(C)c1=O returned KCNK3 inh inactive.
For O=C(c1ccc(Cl)cc1)c1cccc(O)c1 the results were KCNK3 inh inactive.
`O=C(O)c1cc(-c2ccc(/C=N/N3C(=O)C4C5C=CC(CC5)C4C3=O)o2)ccc1Cl` (stereo not given) gave KCNK9 inh inactive, KCNQ1 block inactive, hERG rescue -4.1, KCC2 mod -9.69*, KCNQ1 act inactive, KCNK3 inh inactive, KCC2 sec1 0.00862, KCC2 bumet counter inconclusive, KCC2 secondary2 0.0304, HEK293 Tl flux 0.00697, KCC2 retest ouab 0.0354 and HEK293 Tl flux2 0.00954.
`Cc1ccc(/C=N/NC(=O)c2ccc(Br)o2)s1` gave KCNK9 inh inactive, KCNQ1 block inactive, hERG rescue -5.0, KCC2 mod 5.31*, KCNQ1 act inactive, KCNK3 inh inactive, KCC2 sec1 0.0091, KCC2 bumet counter 0.00924*, KCC2 secondary2 0.033, HEK293 Tl flux inconclusive, KCC2 retest ouab 0.0205 and HEK293 Tl flux2 0.012.
Screening CCn1c(CNC(=O)c2ccco2)nnc1SCC(=O)Nc1cc(F)ccc1C returned KCNK9 inh inactive, KCNQ1 block inactive, hERG rescue -4.1, KCNQ1 act inactive and KCNK3 inh inactive.
`CC(C)N(C(=O)CSc1nc2c([nH]1)c(=O)n(C)c(=O)n2C)c1ccccc1` gave KCNK9 inh inactive, KCNQ1 block inactive, hERG rescue -3.0, KCC2 mod -3.68*, KCNQ1 act inactive, KCNK3 inh inactive, KCC2 sec1 0.01, KCC2 bumet counter 0.00643, KCC2 secondary2 0.0303, HEK293 Tl flux 0.00779, KCC2 retest ouab 0.019 and HEK293 Tl flux2 0.0103.
Screening Clc1ccccc1CSC1=NCCCN1 returned KCNK9 inh inactive, KCNQ1 block inactive, hERG rescue -8.7, KCNQ1 act inactive, KCNK3 inh inactive, KCC2 sec1 0.0075, KCC2 bumet counter 0.00472, KCC2 secondary2 0.0311, HEK293 Tl flux 0.00796, KCC2 retest ouab 0.0195 and HEK293 Tl flux2 0.0108.
For CCc1c(C)sc(NC(=O)c2cc(C3CC3)on2)c1C#N the results were KCNK9 inh inactive, KCNQ1 block inactive, hERG rescue -10.4, KCC2 mod 3.67*, KCNQ1 act inactive, KCNK3 inh inactive, KCC2 sec1 0.00803, KCC2 bumet counter 0.0119*, KCC2 secondary2 0.029, HEK293 Tl flux 0.0114*, KCC2 retest ouab 0.0218 and HEK293 Tl flux2 0.0123*.
Screening COc1ccccc1NC(=O)c1oc2ccccc2c1NC(=O)c1cc(OC)c(OC)c(OC)c1 returned KCNK9 inh inactive, KCNQ1 block inactive, hERG rescue -5.0, KCC2 mod 0.427, KCNQ1 act inactive and KCNK3 inh inactive.
Screening CCc1ccc(/C=N\NC(=O)c2ccc(Br)o2)s1 returned KCNK9 inh inactive, KCNQ1 block inactive, hERG rescue -10.5, KCC2 mod 6.01*, KCNQ1 act inactive, KCNK3 inh inactive, KCC2 sec1 0.00938, KCC2 bumet counter 0.022*, KCC2 secondary2 0.0306, HEK293 Tl flux 0.0215*, KCC2 retest ouab 0.0226 and HEK293 Tl flux2 0.0122*.
